Assay [1] concerns N9 TCR / Kd molecule. As to the kind of experiment: Inhibition of N9 TCR photoaffinity labeling by competitor peptides and mAbs. Format: binding, mouse. The settings on record: competitor peptide at 300-fold molar excess; N9 cells; SDS-PAGE 10%, nonreducing.
Assay [2] has as its system CTL clone N9. The experiment in a line: 51Cr-release CTL recognition assay, clone N9. Format: cell-based, mouse. The gist of the method: (§1)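 Test peptide derivatives were titrated in threefold dilutions on P815 target cells in a 51Cr-release assay at an E/T ratio of 3:1, run 4 h at 37°C. Specific lysis = 100 × (experimental − spontaneous)/(total − spontaneous). Relative antigenic activity = concentration of the reference photoprobe giving 50% maximal lysis divided by that of the variant.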

Assay [3] has as its target Kd molecule. The settings on record: cited from earlier work.
For assay [4], the system named is TCR of biotin-YIPSAEK(IASA)I-specific CTL clones. The settings on record: different cell types; cited from earlier work.
Assay [5] has as its system biotin-YIPSAEK(IASA)I-specific CTL clones. The experiment in a line: CTL recognition of peptide derivatives, statements over several clones. Format: cell-based, mouse. The gist of the method:
as §1

Assay [6] has as its target Kd molecule. The settings on record: compared with isomeric IASA-YIPSAEK(biotin)I or the parent derivative; cited from earlier work.
The test system of assay [7] is TCR of biotin-YIPSAEK(IASA)I-specific CTL clones. The experiment in a line: TCR photoaffinity labeling on living CTL clones. Format: binding, mouse. The settings on record: for TCR photoaffinity labeling: 4-5 h 37 C, UV 312 nm 5 min, TCR immunoprecipitated, SDS-PAGE. In short, it runs like this:
(§2)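 Live CTL clone cells were washed into DMEM with 0.5% FCS and 10 mM Hepes. They were incubated with biotinylated 125I-IASA photoprobe (~2,000 Ci/mmol) plus human β2m, 4-5 h at 37°C in 5% CO2, then UV irradiated at 312 nm for 5 min at 4°C. Cells were lysed in 0.7% NP-40 with leupeptin, PMSF and iodoacetamide. Kd (mAb 20-8-4S) or TCR-α/β (H57-597) was immunoprecipitated and run on 10% reducing SDS-PAGE.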

Assay [8] deals with Kd molecule. As to the kind of experiment: Kd photoaffinity labeling on CTL clones. Format: binding, mouse. The settings on record: UV irradiation, Kd immunoprecipitated, SDS-PAGE 10%, reducing. In short, it runs like this: as §2

Read-outs that look alike come from different tables or passages of the source.

Regarding YIPSAEKI [PbCS 253-260], the “effect on N9 TCR labeling by biotin-YIPSAEK(125IASA)I” value in assay [1] is “abolished”.
Regarding “biotin-YIPSAEK (4-azido benzoic acid [ABA]I [biotin-YIPSAEK(ABA)I]”, the “efficiency of recognition relative to the original photoprobe” value in assay [2] (clone N9, versus biotin-YIPSAEK(IASA)I) is given as “about 50 times”.
For IASA-YIPSAEK(biotin)I, in assay [3], the Kd photoaffinity labeling result is “selectively labeled the Kd molecules”. In assay [4], the TCR photoaffinity labeling result is “failsto label”.
Consider biotin-YIPSAEK(BA)I, for which the “recognition by clone N9 compared with the original conjugate” value in assay [2] (clone N9, only clone among the eight to recognize this variant) was “as efficientlyas the original”.
For the substance biotin-YIPSAEK(IASA)I, the Kd photoaffinity labeling result in assay [3] is “could not”. For the same substance, in assay [5] (additional clone 08, data not shown), the “recognition by clone O8” value is reported as “recognized”. Further, in assay [6], the “binding to Kd molecules” value is “bound equally efficiently”.
In the case of biotin-YIPSAEK(ASA)I, the “improvement of recognition on removal of the iodine from the IASA group” value in assay [5] (the other four clones, versus biotin-YIPSAEK(IASA)I) is reported as 6-12 fold.
Regarding biotin-YIPSAEK(125IASA)I, the TCR photoaffinity labeling result in assay [7] (clone N1) was “No significant TCR labeling”; in assay [7] (clone N4), “showed TCR photoaffinity labeling”; in assay [7] (clone N9), “showed TCR photoaffinity labeling”; in assay [7] (clone N11), “showed TCR photoaffinity labeling”; in assay [7] (clone O1) it was “No significant TCR labeling”; in assay [7] (clone O7), “No significant TCR labeling”. In addition, the TCR photoaffinity labeling result in assay [7] (clone O11) was “No significant TCR labeling”. In assay [7] (clone N9, two-dimensional gel electrophoresis), the “photoaffinity-labeled TCR chain” value was “labeled both chains”.
For the substance “lZSlASA-YIPSAEK(biotin)I [125IASA-YIPSAEK(biotin)I]”, the Kd photoaffinity labeling entry is on record as “slightly reduced” in assay [8] (clone N1); “efficient” in assay [8] (clone N4); “efficient” in assay [8] (clone N6); “efficient” in assay [8] (clone N9); “slightly reduced” in assay [8] (clone N11); “efficient” in assay [8] (clone O1).
